Insulin prom act – TRM-6 insulin promoter activation; 130,000 tested, 0.81% active; TRM-6 cells, insulin promoter eGFP reporter, imaging; plate-scaled: unstimulated 0, stimulated control 100; AID 1296; activation, % at 2 µM;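 active = activation at 2 µM above a set limit, confirmed on inspection of the cell images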;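 note: share of cells whose green reporter signal exceeds an intensity cutoff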
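material = TRM-6 human fetal islet cells, insulin promoter–eGFP reporter | input = 1,000 TRM-6 cells seeded per well | benchmarks = stimulated versus unstimulated wells as plate controls | measured by = automated fluorescence imaging of paraformaldehyde-fixed, Hoechst-counterstained cells, green channel | schedule = compound exposure 48 h, 37 °C | reagent = tamoxifen at 0.75 µM added at seeding for reporter induction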
* marks the source's active call; other numbers are inactive results. Shown is part of a subset that was picked to be rich in hits.

SMILES | Insulin prom act
Cc1ccc(C2C3=C(CCCC3=O)N=C3c4ccccc4C(=O)C32)cc1 (stereo unspecified) | 0
COc1cc(CCC(=O)Nc2cc(Cl)ccc2N2CCN(C)CC2)cc(OC)c1OC | 6
CCOCCCNC(=O)CNC(=S)N(Cc1ccc(C)cc1)Cc1ccco1 | 0
CC(C)Cc1nnc(NC(=O)CS(=O)(=O)Cc2ccccc2)s1 | 6
O=C(N/N=C\c1ccc(-c2ccc([N+](=O)[O-])cc2)o1)c1ccc2c(c1)OCO2 | -3
Cc1nc(CC(C)C)cc(C(=O)N2CCCC(CNS(=O)(=O)c3cccs3)C2)n1 (stereo unspecified) | 421*
Cc1ccccc1OCC(=O)OCC(=O)NCc1cccs1 | -8
CC[n+]1c(/C=C/Nc2ccccc2)oc2ccc(OC)cc21 | 456*
CCOC(=O)COc1cc(=O)n(CC)c2ccccc12 | -4
COc1cc(NC(=O)Cc2ccccc2OC)cc(OC)c1 | 435*
CCN=C(NC#N)SCc1c(F)cccc1Cl | 167
CCc1ccc(NC(=O)N(CCN2CCOCC2)Cc2ccc3c(c2)CCCN3CC)cc1 | -8
CCOC(=O)C1(Cc2ccccc2)CCN(Cc2ccon2)CC1 | 7
Cc1nc(SCCOc2ccccc2F)[nH]c(=O)c1Cc1ccccc1 | 0
N#C/C(=C/c1ccc(-c2ccc(S(N)(=O)=O)cc2)o1)c1nc2ccccc2s1 | 257*
O=C1CCCC2=C1C(c1ccccc1)CC(=O)N2c1ccccc1 (stereo unspecified) | 182*
CCOC(=O)CNC(=S)N(Cc1ccccc1)Cc1cccnc1 | 7
CN(Cc1nc(-c2cnccn2)no1)Cc1n[nH]c2c1CCCC2 | -10
Cc1nc2ccccn2c1C(=O)NNS(=O)(=O)c1ccc(C(C)(C)C)cc1 | 5
COc1cc(CN(C)Cc2ccccc2)cc(OC)c1O | 0
CC1(C)Cc2c(sc(NC(=S)NC(=O)c3ccccc3)c2C(=O)O)CO1 | 0
Cc1cc(C)cc(OCC(=O)Nc2ccc3c(c2)C(=O)c2ccccc2C3=O)c1 | 7
Cn1c(N)c(C(=O)COC(=O)c2ccc(Cl)nc2)c(=O)n(C)c1=O | -7
CC1Nc2ccccc2C(=O)N1NC(=O)c1ccc(Br)cc1 (stereo unspecified) | 0
O=C(CN1C2=NCCCN2c2ccccc21)c1cccc(Br)c1 | -8
SMILES | Insulin prom act
CC(C)(C)OC(=O)NNC(=O)C12CC3CC(CC(C3)C1)C2 | -9
Cc1ccc2cc(CN(Cc3ccco3)C(=O)NCc3ccccc3)c(=O)[nH]c2c1C | 160*
CCc1ccc(NC(=S)N2CCCCCCC2)cc1 | -79
Cc1ccccc1OCc1n[nH]c(=S)n1Cc1ccccc1 | 0
CC1CCCCN1C(=O)COc1ccccc1F (stereo unspecified) | 0
COc1ccc(NC(C)=O)cc1CNC(=O)COc1c(C)c(C)cc(C)c1C | -2
CC(=O)N1CCN(c2ncnc3sc(-c4ccccc4)cc23)CC1 | 4
O=C(c1ccco1)N1CCCN(C(=O)c2ccco2)CC1 | -23
COCCNC(=O)C(=O)NCCN1CCOCC1 | 494*
COc1ccc(CN2CC(C(=O)NCCC3=CCCCC3)CC2=O)cc1 (stereo unspecified) | 3
COCC(C)NC(=O)NC1(C(F)(F)F)Oc2ccc(Cl)cc2O1 (stereo unspecified) | -71
CCN(CC)CCN(CC(=O)N(C1CCCCC1)C1CCCCC1)C(=O)c1ccco1 | 7
COc1ccc(C2=NN(CC(=O)NCc3ccco3)C(=O)CC2)cc1 | 0
Cc1c(C)c(C)c(S(=O)(=O)N2CCNCC2)c(C)c1C | 7
Cc1ccc(S(=O)(=O)NC(c2ccccc2)C(C)C(=O)n2nc(C)cc2C)cc1 (stereo unspecified) | 117*
COCCNC(=O)C(c1cccnc1)N(Cc1ccc(C)cc1)C(=O)Cn1nnc2ccccc21 (stereo unspecified) | 4
Cc1ccc(C2=NNC(=O)C(P(=O)(c3ccccc3)c3ccccc3)C2)cc1 (stereo unspecified) | -7
Cc1ccccc1CS(=O)(=O)c1nnc([C@H](Cc2ccccc2)NC(=O)OC(C)(C)C)o1 | -78
NS(=O)(=O)c1ccc(NC(=O)C2COc3ccccc3O2)cc1 (stereo unspecified) | 4
CC(C)c1ccc(/C=N/NC(=O)c2cccc(Cl)c2)cc1 | 517*
CCC(=O)N(Cc1cc2cc(OC)ccc2[nH]c1=O)c1ccc(C)cc1C | 236*
CC(=O)N(C)C(c1ccc(N(C)C)cc1)c1nnnn1-c1c(C)cccc1C (stereo unspecified) | -9
COc1ccc(N2C(=O)CC(SCC(=O)O)C2=O)cc1 (stereo unspecified) | 438*
CCc1c(C)sc(NC(=O)C2CCCO2)c1C#N (stereo unspecified) | 43
Cc1ccc(NS(=O)(=O)c2cc(C(=O)N(C)C)ccc2C)cc1C | -7
COc1ccc(CCn2c(-c3ccco3)nc3nc4ccccc4nc32)cc1 | 179*
CNS(=O)(=O)c1ccc(OC)c(-c2nnc3c4ccccc4c(C)nn23)c1 | -7
CN(/C(=N\S(=O)(=O)c1ccccc1)c1ccccc1)c1ccc(O)cc1 | 129
COc1ccc(-c2cc(C(F)(F)F)nc(-n3ccnc3C)n2)cc1 | 0
Nc1cc(Oc2ccc(F)cc2F)cc([N+](=O)[O-])c1 | -7

Source: PubChem BioAssay
